# Laboratory results reported in ChEMBL document CHEMBL1144562, “Synthesis of a new class of 2-anilino substituted nicotinyl arylsulfonylhydrazides as potential anticancer and antibacterial agents” (2007).
# Tests used:
# Escherichia coli = experiment: Antibacterial activity against Escherichia coli MTCC 448 after 18 hrs; type: functional; conditions: MTCC 448, 18 h
# Summary of the method: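 Disc diffusion (Kirby–Bauer) on Mueller-Hinton agar inoculated with fresh bacteria at 1-5 × 10^4 cfu mL-1. Compounds were dissolved in DMF at a range of concentrations, and discs were placed in triplicate. Plates were incubated at 30 °C for 18 h. MIC was taken as the lowest concentration giving no visible bacterial growth on the plate.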
# SK-MEL-28 = experiment: Antitumor activity against SK-MEL-28 cells; type: functional; conditions: Homo sapiens
# [1] = Antitumor activity against LOX IMV1 cells; type: functional; conditions: Homo sapiens
# M14 = experiment: Antitumor activity against M14 cells; type: functional; conditions: Homo sapiens
# SN12C = experiment: Antitumor activity against SN12C cells; type: functional; conditions: Homo sapiens
# Summary of the method: (§1)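 Tested in the NCI 60-human-tumour-cell-line panel at five concentrations, in 10-fold dilutions from 10^-4 to 10^-8 M. Three parameters were taken from the dose-response data, each as log10 of the molar concentration: GI50 (50% net growth inhibition), TGI (total growth inhibition) and LC50 (50% net cell death).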
# NCI-H226 = experiment: Antitumor activity against NCI-H226 cells; type: functional; conditions: Homo sapiens
# [2] = Antitumor activity against NCI-H322 cells; type: functional; conditions: Homo sapiens
# BT-549 = experiment: Antitumor activity against BT549 cells; type: functional; conditions: Homo sapiens
# HCC 2998 = experiment: Antitumor activity against HCC2998 cells; type: functional; conditions: Homo sapiens
# COLO 205 = experiment: Antitumor activity against COLO205 cells; type: functional; conditions: Homo sapiens
# HOP-62 = experiment: Antitumor activity against HOP62 cells; type: functional; conditions: Homo sapiens
# SF-268 = experiment: Antitumor activity against SF268 cells; type: functional; conditions: Homo sapiens
# MDA-MB-435 = experiment: Antitumor activity against MDA-MB-435 cells; type: functional; conditions: Homo sapiens
# MCF7 = experiment: Antitumor activity against MCF7 cells; type: functional; conditions: Homo sapiens
# SR = experiment: Antitumor activity against SR cells; type: functional; conditions: Homo sapiens; summary of the method: as §1
# SNB-75 = experiment: Antitumor activity against SNB75 cells; type: functional; conditions: Homo sapiens; summary of the method: as §1
# SW-620 = experiment: Antitumor activity against SW620 cells; type: functional; conditions: Homo sapiens; summary of the method: as §1
# NCI-H460 = experiment: Antitumor activity against NCI-H460 cells; type: functional; conditions: Homo sapiens
# SF-295 = experiment: Antitumor activity against SF295 cells; type: functional; conditions: Homo sapiens
# T47D = experiment: Antitumor activity against T47D cells; type: functional; conditions: Homo sapiens; summary of the method: as §1
# PC-3 = experiment: Antitumor activity against PC3 cells; type: functional; conditions: Homo sapiens
# Hs-578T = experiment: Antitumor activity against HS578T cells; type: functional; conditions: Homo sapiens
# UACC-62 = experiment: Antitumor activity against UACC62 cells; type: functional; conditions: Homo sapiens; summary of the method: as §1
# HT-29 = experiment: Antitumor activity against HT29 cells; type: functional; conditions: Homo sapiens
# 786-0 = experiment: Antitumor activity against 786-0 cells; type: functional; conditions: Homo sapiens
# SF-539 = experiment: Antitumor activity against SF539 cells; type: functional; conditions: Homo sapiens
# K562 = experiment: Antitumor activity against K562 cells; type: functional; conditions: Homo sapiens
# [3] = Antitumor activity against HL60 (TB) cells; type: functional, HL-60(TB); conditions: Homo sapiens, HL-60
# Summary of the method: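 NCI 60-cell-line in vitro screen (leukaemia subpanel). Compound tested at five 10-fold dilutions from 10^-4 to 10^-8 M. Dose-response parameters: GI50 (concentration giving 50% net growth inhibition), TGI (total growth inhibition) and LC50 (50% net cell death), each reported as log10 of molar concentration.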
# SK-MEL-5 = experiment: Antitumor activity against SK-MEL-5 cells; type: functional; conditions: Homo sapiens; summary of the method: as §1
# A549 = experiment: Antitumor activity against A549 cells; type: functional; conditions: Homo sapiens
# OVCAR-4 = experiment: Antitumor activity against OVCAR4 cells; type: functional; conditions: Homo sapiens
# OVCAR-8 = experiment: Antitumor activity against OVCAR8 cells; type: functional; conditions: Homo sapiens
# ACHN = experiment: Antitumor activity against ACHN cells; type: functional; conditions: Homo sapiens
# UACC-257 = experiment: Antitumor activity against UACC257 cells; type: functional; conditions: Homo sapiens; summary of the method: as §1
# U-251 = experiment: Antitumor activity against U251 cells; type: functional; conditions: Homo sapiens; summary of the method: as §1
# OVCAR-3 = experiment: Antitumor activity against OVCAR-3 cells; type: functional; conditions: Homo sapiens
# CCRF-CEM = experiment: Antitumor activity against CCRF-CEM cells; type: functional; conditions: Homo sapiens
# RXF 393 = experiment: Antitumor activity against RXF393 cells; type: functional; conditions: Homo sapiens
# KM12 = experiment: Antitumor activity against KM12 cells; type: functional; conditions: Homo sapiens
# EKVX = experiment: Antitumor activity against EKVX cells; type: functional; conditions: Homo sapiens
# [4] = read-out: Log LC50 (the source's name) (converted)
structure (smiles),measurement,setting,value
O=C(NNS(=O)(=O)c1ccc(Cl)cc1Cl)c1cccnc1Nc1ccc(Cl)cc1,MIC,Escherichia coli,20 µg/mL
same,GI50,SK-MEL-28,35.5 µM
same,LC50,SK-MEL-28,> 100 µM
same,TGI,SK-MEL-28; read-out: Log TGI (converted),> 100 µM
same,GI50,[1],20.9 µM
same,LC50,[1],> 100 µM
same,TGI,[1]; read-out: Log TGI (converted),46.8 µM
same,GI50,M14,19.1 µM
same,LC50,M14,79.4 µM
same,TGI,M14; read-out: Log TGI (converted),38.9 µM
same,GI50,SN12C,31.6 µM
same,LC50,SN12C,> 100 µM
same,TGI,SN12C; read-out: Log TGI (converted),> 100 µM
same,GI50,NCI-H226,24 µM
same,CC50,NCI-H226; [4],> 100 µM
same,TGI,NCI-H226; read-out: Log TGI (converted),58.9 µM
same,GI50,[2],14.8 µM
same,CC50,[2]; [4],> 100 µM
same,TGI,[2]; read-out: Log TGI (converted),40.7 µM
same,GI50,BT-549,16.6 µM
same,LC50,BT-549,72.4 µM
same,TGI,BT-549; read-out: Log TGI (converted),34.7 µM
same,GI50,HCC 2998,13.5 µM
same,LC50,HCC 2998,61.7 µM
same,TGI,HCC 2998; read-out: Log TGI (converted),28.8 µM
same,GI50,COLO 205,12 µM
same,LC50,COLO 205,49 µM
same,TGI,COLO 205; read-out: Log TGI (converted),24.5 µM
same,GI50,HOP-62,16.6 µM
same,CC50,HOP-62; [4],85.1 µM
same,TGI,HOP-62; read-out: Log TGI (converted),38 µM
same,GI50,SF-268,36.3 µM
same,LC50,SF-268,> 100 µM
same,TGI,SF-268; read-out: Log TGI (converted),100 µM
same,GI50,MDA-MB-435,27.5 µM
same,LC50,MDA-MB-435,> 100 µM
same,TGI,MDA-MB-435; read-out: Log TGI (converted),81.3 µM
same,GI50,MCF7,35.5 µM
same,LC50,MCF7,> 100 µM
same,TGI,MCF7; read-out: Log TGI (converted),> 100 µM
same,GI50,SR,14.8 µM
same,LC50,SR,97.7 µM
same,TGI,SR; read-out: Log TGI (converted),38 µM
same,GI50,SNB-75,22.4 µM
same,CC50,SNB-75; [4],> 100 µM
same,TGI,SNB-75; read-out: Log TGI (converted),85.1 µM
same,GI50,SW-620,28.2 µM
same,CC50,SW-620; [4],> 100 µM
same,TGI,SW-620; read-out: Log TGI (converted),> 100 µM
same,GI50,NCI-H460,35.5 µM
same,LC50,NCI-H460,> 100 µM
same,TGI,NCI-H460; read-out: Log TGI (converted),100 µM
same,GI50,SF-295,30.2 µM
same,CC50,SF-295; [4],> 100 µM
same,TGI,SF-295; read-out: Log TGI (converted),77.6 µM
same,GI50,T47D,10.7 µM
same,CC50,T47D; [4],> 100 µM
same,TGI,T47D; read-out: Log TGI (converted),51.3 µM
same,GI50,PC-3,23.4 µM
same,LC50,PC-3,> 100 µM
same,TGI,PC-3; read-out: Log TGI (converted),81.3 µM
same,GI50,Hs-578T,17.8 µM
same,CC50,Hs-578T; [4],97.7 µM
same,TGI,Hs-578T; read-out: Log TGI (converted),41.7 µM
same,GI50,UACC-62,21.9 µM
same,LC50,UACC-62,> 100 µM
same,TGI,UACC-62; read-out: Log TGI (converted),75.9 µM
same,GI50,HT-29,22.9 µM
same,LC50,HT-29,> 100 µM
same,TGI,HT-29; read-out: Log TGI (converted),53.7 µM
same,GI50,786-0,19.5 µM
same,"LC50 (lethal concentration, 50%)",786-0,> 100 µM
same,TGI,786-0; read-out: Log TGI (converted),49 µM
same,GI50,SF-539,19.1 µM
same,LC50,SF-539,> 100 µM
same,TGI,SF-539; read-out: Log TGI (converted),44.7 µM
same,GI50,K562,12.9 µM
same,LC50,K562,50.1 µM
same,TGI,K562; read-out: Log TGI (converted),25.7 µM
same,GI50,[3],24 µM
same,LC50,[3],83.2 µM
same,TGI,[3]; read-out: Log TGI (converted),44.7 µM
same,GI50,SK-MEL-5,14.1 µM
same,LC50,SK-MEL-5,61.7 µM
same,TGI,SK-MEL-5; read-out: Log TGI (converted),29.5 µM
same,GI50,A549,24.5 µM
same,LC50,A549,> 100 µM
same,TGI,A549; read-out: Log TGI (converted),70.8 µM
same,GI50,OVCAR-4,28.8 µM
same,"LC50 (lethal concentration, 50%)",OVCAR-4,> 100 µM
same,TGI,OVCAR-4; read-out: Log TGI (converted),> 100 µM
same,GI50,OVCAR-8,26.9 µM
same,CC50,OVCAR-8; [4],> 100 µM
same,TGI,OVCAR-8; read-out: Log TGI (converted),74.1 µM
same,GI50,ACHN,29.5 µM
same,LC50,ACHN,> 100 µM
same,TGI,ACHN; read-out: Log TGI (converted),93.3 µM
same,GI50,UACC-257,22.9 µM
same,LC50,UACC-257,> 100 µM
same,TGI,UACC-257; read-out: Log TGI (converted),60.3 µM
same,GI50,U-251,34.7 µM
same,LC50,U-251,> 100 µM
same,TGI,U-251; read-out: Log TGI (converted),100 µM
same,GI50,OVCAR-3,20.4 µM
same,CC50,OVCAR-3; [4],> 100 µM
same,TGI,OVCAR-3; read-out: Log TGI (converted),> 100 µM
same,LC50,CCRF-CEM,> 100 µM
same,GI50,CCRF-CEM; read-out: GI50,6.62 µM
same,TGI,CCRF-CEM; read-out: Log TGI (converted),> 100 µM
same,GI50,CCRF-CEM; read-out: pGI50 (converted),6.61 µM
same,GI50,RXF 393,17 µM
same,LC50,RXF 393,> 100 µM
same,TGI,RXF 393; read-out: Log TGI (converted),43.7 µM
same,GI50,KM12,13.8 µM
same,CC50,KM12; [4],58.9 µM
same,TGI,KM12; read-out: Log TGI (converted),28.8 µM
same,GI50,EKVX,26.3 µM
same,LC50,EKVX,> 100 µM
same,TGI,EKVX; read-out: Log TGI (converted),> 100 µM
